Source: PMC4827872 (Chemical research in toxicology, 2015)
Like-named read-outs stand apart in the source and are kept apart here. Where a SMILES comes first, the peptide text is derived from it. The star is where a group is joined. Cbz = O=C(OCc1ccccc1)*

Columns and labels:
DIO2 [1] = target: T1, DIO2 (Homo sapiens, UniProt Q92813); test: DIO2 activity in H4 glioma cells exposed to PBDEs/OH-BDEs; assay type: cell-based; conditions: for decrease in DIO2 activity with MG132 coexposure: plus 10 µM MG132
T1 sequence (Q92813 1-273): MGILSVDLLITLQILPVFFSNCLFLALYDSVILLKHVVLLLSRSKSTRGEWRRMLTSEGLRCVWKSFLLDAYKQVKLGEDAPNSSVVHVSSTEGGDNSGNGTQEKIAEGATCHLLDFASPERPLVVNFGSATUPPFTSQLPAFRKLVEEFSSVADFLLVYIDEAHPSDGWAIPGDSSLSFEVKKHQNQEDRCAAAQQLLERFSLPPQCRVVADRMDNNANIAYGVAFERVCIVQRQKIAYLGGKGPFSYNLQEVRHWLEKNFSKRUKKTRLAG

DIO2 [2] = target: T1, DIO2; test: DIO2 activity in primary human astrocyte cells exposed to test compounds; assay type: cell-based
Outline: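 Primary human astrocytes were grown on gelatin-coated dishes, moved to serum-free A-DMEM (30 nM selenium) 24 h before use, and induced with 10 µM forskolin. Exposure was 6 h (0.1% DMSO), with 100 nM rT3 as positive control. Microsomes (100,000×g, 60 min) were incubated 75 min at 37°C with DTT/EDTA/glycerol buffer. Net T3 was measured by LC/MS/MS (fmol min−1 mg protein−1) and expressed as % vehicle control; n=8 from 2 experiments.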

DIO2 [3] = target: T1, DIO2; test: In vitro DIO2 kinetics and inhibition in microsomal preparations of H4 cells; assay type: biochemical
DIO2 mRNA = DIO2 mRNA expression; assay type: cell-based, human; conditions: Homo sapiens, 6 h, read-out: DIO2 mRNA expression ratio relative to the control value of 1.0
cultured cells [4] = test: Cell viability; assay type: cell-based; conditions: any doses less than 7.5 µM; 24 h
cultured cells [5] = test: Cell membrane damage; assay type: cell-based; conditions: any doses less than 7.5 µM; 24 h
Outline: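 Cells in 96-well plates, switched to serum-free A-DMEM with 30 nM selenium 24 h beforehand, then exposed 24 h to test compound added from 1,000× DMSO stocks (final DMSO 0.1%). Membrane damage was read as glucose-6-phosphate dehydrogenase activity released into the medium. Values were normalized to well DNA content and to DMSO vehicle controls.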

[6] = Biotransformation assay in cultured cells; assay type: in vitro ADME, human; conditions: cells exposed for up to 48 h; 1 µM
[7] = human serum, cited from earlier work; for Average Serum Concentration: geometric mean or median
[8] = substrate: NC(Cc1cc(I)c(Oc2cc(I)c(O)c(I)c2)c(I)c1)C(=O)O; test: In vitro DIO2 kinetics and inhibition in microsomal preparations of H4 cells; assay type: biochemical, human; conditions: other: H4 microsomal fraction; T4 as substrate; no inhibitor; 37.0 °C

Work on `Brc1ccc(Oc2cc(Br)c(Br)cc2Br)c(Br)c1` [BDE-99] yielded an inhibition at 0.5 µM (DIO2 [1]; 6 h, read-out: decrease in DIO2 activity, H4 cells, 500 nM, 6 h exposure) of 82.9 ± 6.7%, an inhibition at 2.5 µM (DIO2 [1]; 6 h, read-out: decrease in DIO2 activity, H4 cells, 2,500 nM, 6 h exposure) of 80.8 ± 4.7% and an inhibition at 0.5 µM (DIO2 [1]; 12 h, read-out: decrease in DIO2 activity, H4 cells, 500 nM, 12 h exposure) of 64.6 ± 2.8%. For the same molecule, the “decrease in DIO2 activity with MG132 coexposure” value (DIO2 [1]; H4 cells, 500 nM, 6 h, relative to MG132 control) was 45.5 ± 3.8%, the “decrease in DIO2 activity” value (DIO2 [1]; H4 cells, doses of 500 nM or greater (abstract)) was “up to 80%” and the “Significant DIO2 Effects in H4 Cells (%Ctrl)” value (DIO2 [1]; at the lowest dose that significantly decreased DIO2 activity) was 82.9%. For the same molecule, the “decrease in DIO2 activity” value (DIO2 [1]; both cell types (primary astrocytes and H4 glioma), exposure for a few hours) was “approximately 50%”, the inhibition at 0.5 µM (DIO2 [2]; 6 h, read-out: decrease in DIO2 activity) was 51.8 ± 8.6% and the “decrease in DIO2 activity” value (DIO2 [2]; primary astrocyte cells, doses of 500 nM or greater (abstract)) was 50%. The Ki (DIO2 [3]) was 33.3 µM, the “concentrations at which DIO2 activity was inhibited” value (DIO2 [3]; H4 microsomes, 2 nM T4) was over 1 µM and the “Vmax of DIO2 with inhibitor added” value (DIO2 [3]; H4 microsomes, 20 µM BDE-99 added) was 50.6 ± 5.6 fmol min^−1 mg protein^−1. The inhibition at 90 µM (DIO2 [3]; read-out: maximum inhibition of DIO2) was 45%, the mrna remaining at 0.5 µM (DIO2 mRNA) was 63 ± 6% and the mrna remaining at 2.5 µM (DIO2 mRNA) was 59 ± 10%. The “significant effects on viability” value (cultured cells [4]) was “not detected”, the “significant effects on membrane damage” value (cultured cells [5]) was “not detected” and the “metabolites formed in cells or cell culture media” value [6] was “Neither OH-BDEs nor debrominated PBDE metabolites were detected”. The “Average Serum Concentration” value ([7]; ref 5) was 6.39 ng/g lipid, the “Average Serum Concentration” value ([7]; ref 43) was 3.0 ng/g lipid and the “Average Serum Concentration” value ([7]; ref 52) was 26.1 ng/g lipid. The “Maximum Serum Concentration” value ([7]; ref 5) was 225 ng/g lipid, the “Maximum Serum Concentration” value ([7]; ref 43) was 33 ng/g lipid and the “Maximum Serum Concentration” value ([7]; ref 52) was 1,200 ng/g lipid.

With `CC(C)C[C@@H](C=O)NC(=O)[C@H](CC(C)C)NC(=O)[C@H](CC(C)C)NC(=O)OCc1ccccc1` [MG132, reference compound] (Cbz-Leu-Leu-Leu-aldehyde) the “increase in basal DIO2 activity” value (DIO2 [1]; H4 cells, 10 µM) was 73.5 ± 17.9%.

In the case of `N[C@@H](Cc1ccc(Oc2cc(I)c(O)c(I)c2)c(I)c1)C(=O)O` [rT3, 3,3’,5’ Triiodothyronine, reference compound], the “decrease in DIO2 activity” value (DIO2 [1]; H4 cells, 100 nM, 6 h, no inhibitor coexposure (Figure 8)) is reported as 55.9% ± 3.6, the “decrease in DIO2 activity with MG132 coexposure” value (DIO2 [1]; H4 cells, 100 nM, 6 h) is reported as 25.8 ± 2.3% and the “decrease in DIO2 activity” value (DIO2 [2]; primary human astrocytes, 100 nM, 6 h, positive control) is reported as 49.4 ± 4.1%.

B1: DIO2 (Homo sapiens) (protein)
chain: MGILSVDLLITLQILPVFFSNCLFLALYDSVILLKHVVLLLSRSKSTRGEWRRMLTSEGLRCVWKSFLLDAYKQVKLGEDAPNSSVVHVSSTEGGDNSGNGTQEKIAEGATCHLLDFASPERPLVVNFGSATUPPFTSQLPAFRKLVEEFSSVADFLLVYIDEAHPSDGWAIPGDSSLSFEVKKHQNQEDRCAAAQQLLERFSLPPQCRVVADRMDNNANIAYGVAFERVCIVQRQKIAYLGGKGPFSYNLQEVRHWLEKNFSKRUKKTRLAG
Molecule B1 has a Km [8] of 3.49 ± 0.94 nM and a Vmax [8] of 47.5 ± 2.9 fmol min^−1 mg protein^−1.
